Measurements published in ChEMBL document CHEMBL2157911, “Synthesis and biological evaluation of a series of podophyllotoxins derivatives as a class of potent antitubulin agents” (Bioorg Med Chem, 2012).

Columns and labels:
SGC-7901 = assay: Cytotoxicity against human SGC7901 cells after 48 hrs; format: functional, cell-based; conditions: SGC-7901, 48 h
In short: (§1)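 Cells were grown in RPMI 1640 with 10% fetal serum, 2 mM L-glutamine, […], penicillin and streptomycin. Log-phase cells were seeded, left 24 h at 37 °C/5% CO2 to attach, then exposed to 0–100 µM compound for 48 h (DMSO <0.1%), five wells per concentration.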

K562 = assay: Cytotoxicity against human K562 cells after 48 hrs; format: functional, cell-based; conditions: K562, 48 h; in short: as §1
HepG2 = assay: Cytotoxicity against human HepG2 cells after 48 hrs; format: functional, cell-based; conditions: HepG2, 48 h; in short: as §1
HeLa = assay: Cytotoxicity against human HeLa cells after 48 hrs; format: functional, cell-based; in short: as §1
[1] = Inhibition of goat brain tubulin polymerization after 30 mins; parameters: species or system Capra hircus
In short: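 Goat brain tubulin was purified by two polymerization–depolymerization cycles. Tubulin (10 µM) was incubated with compound at 0, 10, 20, 40 or 60 µM in buffer containing 20% glycerol and […] at 37 °C, then cooled to 0 °C. Assembly was followed turbidimetrically in a fluorescence plate reader.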

| Compound | IC50 (SGC-7901) [µM] | IC50 (K562) [µM] | IC50 (HepG2) [µM] | IC50 (HeLa) [µM] | IC50 [1] [µM] |
| --- | --- | --- | --- | --- | --- |
| CCCN(CCC)/C(CCO[C@@H]1c2cc3c(cc2[C@@H](c2cc(OC)c(OC)c(OC)c2)[C@H]2C(=O)OC[C@@H]21)OCO3)=N/S(C)(=O)=O | 2.87 | 2.96 | 2.14 | 2.63 |  |
| COc1cc([C@@H]2c3cc4c(cc3[C@@H](OCC/C(=N\S(C)(=O)=O)NCc3ccccc3)[C@H]3COC(=O)[C@H]23)OCO4)cc(OC)c1OC | 19.2 | 12.1 | 17.9 | 11.2 |  |
| COc1cc([C@@H]2c3cc4c(cc3[C@@H](OCC/C(=N\S(C)(=O)=O)N3CCCCC3)[C@H]3COC(=O)[C@H]23)OCO4)cc(OC)c1OC | 18.2 | 9.01 | 57.1 | 10.4 |  |
| COc1cc([C@@H]2c3cc4c(cc3[C@@H](OCC/C(=N\S(C)(=O)=O)N3CCCC3)[C@H]3COC(=O)[C@H]23)OCO4)cc(OC)c1OC | 11.2 | 8.34 | 20.8 | 5.99 |  |
| COc1cc([C@@H]2c3cc4c(cc3[C@@H](OCC/C(=N\S(C)(=O)=O)N(C3CCCCC3)C3CCCCC3)[C@H]3COC(=O)[C@H]23)OCO4)cc(OC)c1OC | 3.21 | 2.61 | 1.95 | 4.33 |  |
| COc1cc([C@@H]2c3cc4c(cc3[C@@H](OCC/C(N)=N\S(C)(=O)=O)[C@H]3COC(=O)[C@H]23)OCO4)cc(OC)c1OC | 4.31 | 3.48 | 2.87 | 3.75 |  |
| COc1cc([C@@H]2c3cc4c(cc3[C@@H](OCC/C(=N\S(C)(=O)=O)N(C)C)[C@H]3COC(=O)[C@H]23)OCO4)cc(OC)c1OC | 3.71 | 5.18 | 4.17 | 2.58 |  |
| COc1cc2c(c(OC)c1OC)-c1ccc(OC)c(=O)cc1[C@@H](NC(C)=O)CC2 [COLCHICINE] | 0.05 | 0.55 | 0.02 | 0.1 |  |
| COc1cc([C@@H]2c3cc4c(cc3[C@H](O)[C@H]3COC(=O)[C@H]23)OCO4)cc(OC)c1OC [PODOFILOX] | 0.34 | 4.51 | 0.51 | 0.14 | 24 |
